This is an account of results in ChEMBL document CHEMBL4837211, “Adamantane derivatives as potential inhibitors of p37 major envelope protein and poxvirus reproduction. Design, synthesis and antiviral activity” (Eur J Med Chem, 2021).

Structures are written as SMILES.

Series [1] has as its system Vero. The experiment in a line: (§1) Cytotoxicity against African green monkey Vero cells assessed as reduction in cell viability by neutral red dye based colorimetric analysis. The conditions noted are these: chlorocebus sabaeus, vero. An outline of the steps:
(§2)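 Vero monolayers are grown in DMEM with 5% FBS, gentamicin and amphotericin B, and assayed in the same medium with 2% serum. Each compound is tested as 8 three-fold dilutions, starting at 1, 10 or 100 µg/ml, added before 1000 pfu/well virus. After 4 days, neutral red is added for 1.5 h, cells are washed and lysed, and OD is read. CC50 and IC50 are derived from OD values.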

A short description of series [2]: as §1. To be noted: chlorocebus sabaeus, Vero cells. An outline of the steps: as §2
Series [3] deals with p37 (Vaccinia virus Copenhagen). Nature of the series: Selectivity index, ratio of CC50 for African green monkey Vero cells to IC50 for inhibition of p37 in Vaccinia virus Copenhagen infected in African green monkey Vero cells. The conditions noted are these: read-out: Ratio CC50/IC50. Format: toxicity.
A short description of series [4]: cells. The series is classed as cell-based. To be noted: Cowpox virus, Vero, 96 h.
Series [5] concerns p37 (Cowpox virus Grishak). The experiment in a line: Selectivity index, ratio of CC50 for African green monkey Vero cells to IC50 for inhibition of p37 in Cowpox virus Grishak infected in African green monkey Vero cells. To be noted: read-out: Ratio CC50/IC50. The series is classed as toxicity.
Series [6] is described as follows: cells. Format: cell-based. The conditions noted are these: Ectromelia virus, Vero, 96 h.
Series [7] has as its system p37 (Ectromelia virus K1). The experiment in a line: Selectivity index, ratio of CC50 for African green monkey Vero cells to IC50 for inhibition of p37 in Ectromelia virus K1 infected in African green monkey Vero cells. Format: toxicity. To be noted: read-out: Ratio CC50/IC50.

Broadly, the CC50 is the concentration that lowers cell viability or growth by half. Regarding `CC12CC3CC(C)(C1)CC(NC(=O)c1ccc(C(F)(F)F)cc1)(C3)C2`, in series [1], the CC50 was determined as 20.5 µM.

The IC50 is the point on the concentration scale where inhibition reaches its midpoint. Consider `O=C(NNC(=O)C12CC3CC(CC(C3)C1)C2)c1ccc(C(F)(F)F)cc1`, for which the CC50 in series [2] is greater than 273 µM. Also, the selectivity ratio in series [3] is greater than 255; in series [5] it was greater than 57; in series [7] it was greater than 273. The IC50 in series [4] came out at 4.77 µM; in series [6] it was 1 µM.

As for `O=C(NNC1C2CC3CC1CC(Cl)(C3)C2)c1ccc(C(F)(F)F)cc1` (stereo not drawn), the 50% cytotoxic concentration (CC50) in series [2] is roughly 215 µM. Moreover, the selectivity ratio was determined as 61 in series [3], 20.7 in series [5] and 27.5 in series [7]. Besides, the IC50 in series [4] stood at 10.4 µM; in series [6], 7.8 µM.

As for `O=C(NNC12CC3CC(CC(C3)C1)C2)c1ccc(C(F)(F)F)cc1`, the CC50 in series [2] stood at 2.8 µM.

For `C/C(=N\NC(=O)c1ccc(C(F)(F)F)cc1)C12CC3CC(CC(C3)C1)C2`, the half-maximal cytotoxic concentration (CC50) in series [1] is greater than 274 µM. Further, the selectivity ratio in series [3] is greater than 26; in series [5], greater than 23; in series [7], greater than 25. Moreover, the IC50 in series [4] was 11.9 µM; in series [6] it was 10.9 µM.

Regarding `CC12CC3CC(C1)CC(NC(=O)c1ccc(C(F)(F)F)cc1)(C3)C2`, the half-maximal cytotoxic concentration (CC50) in series [1] was greater than 296 µM. Further, the selectivity ratio in series [3] was greater than 33; in series [5], greater than 19; in series [7], greater than 72. Also, the IC50 in series [4] amounted to 15.6 µM; in series [6], 4.1 µM.

As for `O=C(NNC1C2CC3CC(C2)CC1C3)c1ccc(C(F)(F)F)cc1` (stereo not drawn), the CC50 in series [2] is greater than 296 µM. Also, the selectivity ratio in series [3] was greater than 103; in series [5], greater than 72; in series [7] it was greater than 118. Moreover, the IC50 in series [4] was 4.06 µM; in series [6] it was 2.5 µM.

Turning to `O=C(NCC12CC3CC(CC(C3)C1)C2)c1ccc(Br)cc1`, the CC50 in series [1] was 238 µM. The selectivity ratio in series [3] stood at 28; in series [7], 136. In addition, the IC50 in series [6] was determined as 1.75 µM.

Take `O=C(NC12CC3CC(CC(C3)C1)C2)c1ccc(C(F)(F)F)cc1`: the cytotoxic concentration (CC50) in series [1] is greater than 309 µM. For the same compound, the selectivity ratio is greater than 2320 in series [3], greater than 333 in series [5] and greater than 628 in series [7]. Further, the results for the half-maximal inhibitory concentration (IC50) in series [4] and in series [6] were 0.928 µM and 0.492 µM, respectively.

Take `CCC12CC3CC(C1)CC(C(=O)NNC(=O)c1ccc(C(F)(F)F)cc1)(C3)C2`: the cytotoxic concentration (CC50) in series [2] is 47 µM. In addition, the selectivity ratio in series [3] is 3.75.

Turning to `O=C(NC1C2CC3CC(C2)CC1C3)c1ccc(Br)cc1` (stereo not drawn), in series [1], the half-maximal cytotoxic concentration (CC50) was greater than 299 µM. Moreover, the selectivity ratio in series [3] is greater than 98; in series [5], greater than 26.5; in series [7], greater than 61. Moreover, the half-inhibitory concentration (IC50) turned out to be 11.3 µM in series [4] and 4.9 µM in series [6].

Take `O=C(NNC(=O)c1ccc(C(F)(F)F)cc1)NC12CC3CC(CC(C3)C1)C2`: the CC50 in series [1] stood at 94.3 µM. For the same compound, the selectivity ratio in series [3] was 2.6.

For `O=C(NC1C2CC3CC(C2)CC1C3)c1ccc(C(F)(F)F)cc1` (stereo not drawn), in series [1], the CC50 was greater than 309 µM. Further, the selectivity ratio was greater than 1430 in series [3], greater than 321 in series [5] and greater than 543 in series [7]. Besides, the IC50 was found to be 0.96 µM in series [4] and 0.569 µM in series [6].

Regarding `O=C(NCC12CC3CC(CC(C3)C1)C2)c1ccc(C(F)(F)F)cc1`, in series [1], the CC50 is greater than 296 µM. Also, the selectivity ratio in series [3] is greater than 1100; in series [5], greater than 239. Further, in series [4], half-maximal inhibition (IC50) was put at 1.24 µM.

With `CCC12CC3CC(C1)CC(NNC(=O)c1ccc(C(F)(F)F)cc1)(C3)C2`, in series [2], the CC50 is 2.5 µM. In addition, in series [3], the selectivity ratio is 1.5.

With `CC12CC3CC(C)(C1)CC(C(=O)NNC(=O)c1ccc(C(F)(F)F)cc1)(C3)C2`, the CC50 in series [2] was greater than 254 µM. Also, in series [3], the selectivity ratio was greater than 8.2.

On to `O=C(NN=C1C2CC3CC(C2)CC1C3)c1ccc(C(F)(F)F)cc1`, for which the CC50 in series [2] was greater than 297 µM. The selectivity ratio in series [3] was greater than 1.5.

Regarding `CN(C(=O)c1ccc(C(F)(F)F)cc1)C12CC3CC(CC(C3)C1)C2`, the CC50 in series [1] is greater than 296 µM. Besides, the selectivity ratio in series [3] is greater than 61; in series [5] it was greater than 9; in series [7] it was greater than 48. For the same compound, the half-inhibitory concentration (IC50) was found to be 32.9 µM in series [4] and 6.17 µM in series [6].

On to `CCC12CC3CC(C1)CC(NC(=O)c1ccc(C(F)(F)F)cc1)(C3)C2`, for which the half-maximal cytotoxic concentration (CC50) in series [1] was greater than 280 µM. In addition, the selectivity ratio in series [3] is greater than 68; in series [5] it was greater than 25; in series [7], greater than 25. For the same compound, the half-maximal inhibitory concentration (IC50) in series [4] and in series [6] was 11.1 µM in each case.

For `CC(NNC(=O)c1ccc(C(F)(F)F)cc1)C12CC3CC(CC(C3)C1)C2` (racemic), the CC50 in series [2] was 14 µM. For the same compound, the selectivity ratio in series [3] worked out at 27.

As for `O=C(NN1C(=O)[C@@H]2[C@@H]3C=C[C@@H]([C@H]4C[C@@H]34)[C@@H]2C1=O)c1ccc(C(F)(F)F)cc1` [TECOVIRIMAT], in series [1], the half-maximal cytotoxic concentration (CC50) is greater than 266 µM. Also, the selectivity ratio in series [3] was greater than 100000; in series [5], greater than 50000; in series [7], greater than 33000. Moreover, the results for the IC50 in series [4] and in series [6] were 0.00532 µM and 0.00806 µM, respectively.
